# Screening data (PubChem BioAssay)
# FLuc stim CS: affects firefly luciferase, flagging false hits in luciferase stimulation screens | activation factor at 10 µM | P08659 | 200,000 tested, under 10 active | ATPlite luciferase biochemical, luminescence, 10 min; 0 = ATP-free wells, 1 = DMSO control;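 active means luciferase activation factor, scaled between plate controls, of at least 2 with compound at 10 µM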
# Target sequence (P08659 whole entry, looked up): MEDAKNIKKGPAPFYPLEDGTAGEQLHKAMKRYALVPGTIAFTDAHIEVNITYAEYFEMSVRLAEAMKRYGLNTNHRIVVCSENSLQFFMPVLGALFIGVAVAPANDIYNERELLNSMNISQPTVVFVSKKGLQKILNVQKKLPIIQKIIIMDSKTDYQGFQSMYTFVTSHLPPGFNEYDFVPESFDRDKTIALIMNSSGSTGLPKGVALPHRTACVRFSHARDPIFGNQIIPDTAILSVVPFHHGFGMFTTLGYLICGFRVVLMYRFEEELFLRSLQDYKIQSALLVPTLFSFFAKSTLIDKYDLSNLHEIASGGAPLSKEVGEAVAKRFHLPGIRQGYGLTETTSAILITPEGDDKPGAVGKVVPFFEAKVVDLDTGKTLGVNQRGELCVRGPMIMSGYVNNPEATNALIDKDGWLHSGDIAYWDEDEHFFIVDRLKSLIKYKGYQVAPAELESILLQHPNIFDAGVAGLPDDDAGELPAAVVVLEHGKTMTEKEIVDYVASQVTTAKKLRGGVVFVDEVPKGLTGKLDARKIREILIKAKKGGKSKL
#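 Material: Luciferase/luciferin reagent mix; Doses: test compounds dosed from 2 mM stocks in 100% DMSO; Schedule: 10 min incubation after luciferase reagent addition, room temperature; Measured by: luminescence from luciferase reaction; Read-out: luminescence gain marking luciferase activators.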
# STAT3 inh: STAT3 signaling inhibition; U3A cells, IL-6 STAT3-luciferase reporter, luminescence; host cell line lacks STAT1; inhibition, % at 5.5 µM; 190,000 compounds, 0.89% hits; AID 862;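 active means inhibition above the mean inhibition across all screened compounds plus 3 SD, cut at about 44% in these data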;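 further: 0% = DMSO only wells and 100% = 100 µM nifuroxazide control wells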
# HSP90 refold inh: HSP90 refolding inhibition in rabbit reticulocyte lysate | inhibition, % at 5.6 µM | luciferase refolding luminescence, 3 h | AID 1789 | 290,000 compounds, 0.91% hits;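 active means inhibition above the screen-wide mean plus 3 SD, computed separately per campaign, cut at about 16% in these data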;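 further: 0% = DMSO wells and 100% = 60 µM geldanamycin wells; inhibitors lower the luminescence because luciferase stays unfolded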
# PPC-1+TRAIL kill: PPC-1 cancer cell killing with TRAIL present; PPC-1 cells + TRAIL, ATPLite viability luminescence; cell killing (% activity), % at 4 µM or 5 µM; 220,000 compounds, 0.41% hits;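 active means cell killing above 50% in the first pass at 4 µM, then a duplicate retest at 5 µM averaging 50% or more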;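 further: plate controls were cells with TRAIL plus DMSO for no effect and medium-only wells lacking cells for full effect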
# FLuc inh counter: inhibits firefly luciferase, flagging false hits in luciferase inhibition screens; AID 1006; inhibition, % at 10 µM; 200,000 compounds, 1.5% hits; ATPLite firefly luciferase biochemical luminescence, 10 min; P08659;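 active means inhibition above about 50% when tested at 10 µM, limit read from the data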
# C8 TRAIL sens: sensitizes caspase-8 expressing cells to TRAIL; NB7+C8 cells + TRAIL, ATPlite viability luminescence; inhibition (viability loss, TRAIL sensitization), % at 10 µM; 360,000 compounds, 1% hits; AID 624354;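 active means compounds causing at least 50% loss of cell viability in the single-dose screen, relative to plate controls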
# * hit, by the source's call; x = no result given. The list is not random: actives were taken first. Their share in the collection is about 2.2%.
SMILES,FLuc stim CS,STAT3 inh,HSP90 refold inh,PPC-1+TRAIL kill,FLuc inh counter,C8 TRAIL sens
C=C1CC[C@@]23CC[C@]4(C)[C@@](OC2=O)([C@@H]3C1)[C@H]1O[C@H]1C1[C@@]2(C)CC[C@H](O)C(C)(C)C2CC[C@]14C (some centres not stated),x,x,x,x,x,0.7
Cc1ccc(-c2noc(-c3cc4ccccc4oc3=O)n2)cc1,1,13.4,-1.9,14.6,0.8,7.3
CCc1ccc(NC(=O)Nc2cccc(OC)c2)cc1,0.5,7.8,0.9,25.8,51.8*,27.8
COc1cccc(/C=C/C(=O)Nc2cccc(C(C)=O)c2)c1OC,0.3,4.9,-4.3,28.2,67.5*,49.0
COC(=O)c1sccc1NC(=O)CC1NCCNC1=O (configuration not stated),x,x,3.9,3.6,x,4.2
O=C(CN1CCNCC1)N1CCOCC1,x,x,x,x,x,4.2
C/C(=N\Nc1cccc2cccnc12)c1ccccc1O,0.3,-12.7,-1.2,37.0,68.5*,39.9
Cc1cc2c(cc1C)NC(=O)CC(c1ccccc1)=N2,x,x,x,x,x,21.3
N#CC(c1ccc(Cl)cc1)c1ccc2c(C(F)(F)F)cc(C(F)(F)F)nc2n1 (configuration not stated),1,87.1*,3.2,-0.9,-1.1,19.6
N#C/C(=N\Nc1ccccc1)C(=N)N1CCCCC1,0.4,-5.7,-3.3,20.0,60.9*,29.1
CN(C)c1ccc(-c2noc(-c3ccccc3O)n2)cc1,0.4,39.9,3.4,32.6,57.9*,40.5
Cc1cc(C)cc(C(=O)Nc2nc3ccccc3[nH]2)c1,x,x,-1.7,x,x,50.4*
C=CCN(c1ccccc1OC)S(=O)(=O)c1cccc(C(=O)Nc2nnc(C3CC3)s2)c1,x,x,x,x,x,6.8
COc1ccc(-c2cc(-c3ccccc3)c(C#N)c(S(C)=O)n2)cc1 (configuration not stated),1,-3.7,2.0,39.6,-2.3,91.3*
O=C(c1ccccc1)c1cnc(Nc2ccccc2Cl)s1,0.4,-6.4,-2.0,29.1,62.0*,31.3
COc1cc(NS(=O)(=O)c2ccc(C)cc2)c2ncccc2c1,1.1,0.6,5.7,27.8,-8.0,15.6
CCOC(=O)C1CCCN(C(=O)c2cccc(S(=O)(=O)N(Cc3ccccc3)c3ccccc3OC)c2)C1 (configuration not stated),x,x,x,x,x,23.3
Cc1cccc(/C=C2/Sc3ccc(C(=O)NCCCN4CCOCC4)cc3NC2=O)c1,x,x,-0.1,x,x,13.0
CC(CCc1ccccc1)NC(=O)CCNC(=O)Cn1ccc2ccccc2c1=O (configuration not stated),1,-0.7,1.5,33.9,-0.6,10.8
C[C@@H]1CN([C@@H](C)CO)C(=O)c2cc(NC(=O)c3ccccc3)ccc2O[C@@H](C)CCCCO[C@@H]1CN(C)S(=O)(=O)c1ccc(F)cc1,x,x,x,x,x,2.8
O=C(Nc1nc(-c2ccc(F)c(F)c2)cs1)c1ccc(OCC2CCCO2)cc1 (configuration not stated),0.9,0.7,-3.2,19.6,6.7,35.9
CC(=O)c1ccc(NC(=O)c2ccc(C)c(S(=O)(=O)N3CCOCC3)c2)cc1,x,x,-1.9,x,x,-3.9
O=C(NCCN1C(=O)S/C(=C\c2ccc(Cl)c([N+](=O)[O-])c2)C1=O)C1=COCCO1,x,x,x,x,x,54.9*
O=C(NC1=C(NC2CCS(=O)(=O)C2)C(=O)c2ccccc2C1=O)c1ccccc1 (configuration not stated),1,-2.2,3.2,22.8,-0.1,51.7*
Cc1cc(C2=NNC(=Nc3ccccc3)SC2)c(C)n1C,0.4,12.7,3.6,17.2,60.9*,-1.7
SMILES,FLuc stim CS,STAT3 inh,HSP90 refold inh,PPC-1+TRAIL kill,FLuc inh counter,C8 TRAIL sens
CC1=NN(c2ccc([N+](=O)[O-])cc2)C(=O)/C1=C\N(C)C,0.5,-10.3,3.6,26.0,51.7*,4.8
Cc1cc(C)c2sc(N(CCCN(C)C)C(=O)c3ccc(S(=O)(=O)N(C)C4CCCCC4)cc3)nc2c1,x,x,x,x,x,76.0*
CN(C)CC(CCC(CN(C)C)C(=O)c1ccccc1)C(=O)c1ccccc1 (configuration not stated),x,x,4.3,51.9*,x,16.3
COc1ccccc1N1CCN(c2nc(-c3ccccc3)cc(C(F)(F)F)n2)CC1,1.1,-1.1,2.7,10.7,-8.4,-3.3
Cc1ccc(OCCNC(=O)[C@H]2O[C@@H](n3ccc(N)nc3=O)[C@H](O)[C@@H]2O)cc1C,x,x,x,x,x,-9.6
CCc1c(C(=O)OCc2ccccc2)[nH]c(C)c1C,x,x,-4.6,3.4,x,-2.6
CN(C(=O)c1cccc(NC(=O)Cc2cccc(NC(=O)C3CCN(C(=O)C4CCCC4)CC3)c2)c1)C1CC1,x,x,x,x,x,-22.6
Cc1cccc(NC(=O)CCc2ccccc2)c1,0.9,6.5,-0.5,17.8,5.5,-3.4
